In ChEMBL document CHEMBL1127616, “Synthesis, structural characterization, and antitumor properties of a novel class of large-ring platinum(II) chelate complexes incorporating the cis-1,4-diaminocyclohexane ligand in a unique locked boat conformation” (J Med Chem, 1994):

What was measured:
Format in all cases: functional, organism-based
Mus musculus [1] = assay: Tested for the ratio of treated and control against solid tumor murine P388 leukemia 10 mg/kg per injection; T/C
Method in brief: (§1)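 Murine leukemia life span assay in CD2F1 (Balb/c × DBA/2F1) mice, 18–22 g, randomized, with IP tumor cell inoculation on day 0. Depending on the model, the inoculum was 1 × 10^4 cells with IP dosing on days 3, 7 and 11, or 1 × 10^6 cells with IP dosing on days 1, 5 and 9. Drug was given in 0.9% saline, mg/kg per injection, by average cage weight. Read-outs were median day of death and %T/C. Mice alive 60 days after treatment counted as cured and were excluded.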

Mus musculus [2] = assay: Tested for median life span against solid tumor P388 leukemia at 5.0 mg/kg per injection; method in brief: as §1
M5076 [3] = assay: Tested for net cell kill tumor burden reduction during therapy at the dose 9.0 mg/kg in M5076 sarcoma; set-up: dose 9 mg/kg; conditions: Mus musculus
Method in brief: (§2)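 Solid tumor growth delay assay; B16 melanoma and M5076 sarcoma were run in B6C3F1 (C57BL/6 × C3HF1) mice of 18–22 g. Tumor fragments were implanted SC on day 0, then drug in 0.9% saline was given IP on days 1, 5, 9 or days 3, 7, 11, mg/kg per injection. T − C is the difference in days for treated and control tumors to reach 750 mg. Net log cell kill is tumor burden reduction during therapy. Cured mice were excluded.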

L1210 [4] = assay: Tested for in vivo weight change against murine L1210 leukemia at the dose of 10 mg/kg per injection in experiment 2; conditions: Mus musculus
Method in brief: (§3)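 Leukemia life-span assays used CD2F1 (Balb/c × DBA/2F1) mice weighing 18–22 g. Cells were inoculated IP on day 0, and compounds in 0.9% saline were given IP, dosed by average cage weight. Weight change is the difference in mean group weight between the last and first treatment days.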

Mus musculus [5] = assay: Tested for the ratio of number of survivors / total number after 60 days at the dose of 5.0 mg/kg per injection against murine P388 Pt-resistant leukemia
Method in brief: (§4)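 CD2F1 (Balb/c × DBA/2F1) mice, 18–22 g, randomized and inoculated IP with counted leukemia cells on day 0, then re-randomized. Three IP treatments, dissolved in 0.9% saline and dosed on average cage weight, with dose in mg/kg per injection across a full toxic-to-ineffective range. Median life span and %T/C were recorded. Survivors at 60 days were counted as cured and excluded from %T/C.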

L1210 [6] = assay: Tested for median life span against solid tumor L1210 leukemia at 4.0 mg/kg per injection in experiment 1; conditions: Mus musculus
Method in brief: (§5)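 CD2F1 mice weighing 18–22 g were inoculated IP with leukemia cells on day 0. Compounds in 0.9% saline were given IP in three injections, dosed by average cage weight, over a dose range from toxic to ineffective. Median life span was recorded, with cause of death assessed at necropsy and 60-day survivors counted as cured.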

L1210 [7] = assay: Tested for the ratio of number of survivors / total number after 60 days at the dose of 4.0 mg/kg per injection against murine leukemia L1210 experiment 1; conditions: Mus musculus; method in brief: as §4
L1210 [8] = assay: Tested for the ratio of treated and control against solid tumor murine L1210 Pt-resistant leukemia 4.0 mg/kg per injection in experiment 1; T/C; conditions: Mus musculus; method in brief: as §1
L1210 [9] = assay: Tested for the ratio of treated and control against solid tumor murine L1210 leukemia 4.0 mg/kg per injection in experiment 1; T/C; conditions: Mus musculus; method in brief: as §1
L1210 [10] = assay: Tested for the ratio of number of survivors / total number after 60 days at the dose of 4.0 mg/kg per injection against murine L1210 Pt-resistant leukemia in experiment 1; conditions: Mus musculus; method in brief: as §4
L1210 [11] = assay: Tested for median life span against solid tumor L1210 Pt-resistant leukemia at 5.0 mg/kg per injection in experiment 2; conditions: Mus musculus; method in brief: as §5
Mus musculus [12] = assay: Tested for median life span against solid tumor P388 leukemia at 5.0 mg/kg per injection; T/C; method in brief: as §1
L1210 [13] = assay: Tested for the ratio of number of survivors / total number after 60 days at the dose of 10 mg/kg per injection against murine L1210 Pt-resistant leukemia in experiment 2; conditions: Mus musculus; method in brief: as §4
L1210 [14] = assay: Tested for in vivo weight change against murine L1210 leukemia at the dose of 4.0 mg/kg per injection in experiment 1; conditions: Mus musculus; method in brief: as §3
L1210 [15] = assay: Tested for the ratio of number of survivors / total number after 60 days at the dose of 6.0 mg/kg per injection against murine leukemia L1210 experiment 1; conditions: Mus musculus; method in brief: as §4
Mus musculus [16] = assay: Tested for median life span against solid tumor P388 Pt-resistant leukemia at 2.3 mg/kg per injection; method in brief: as §4
L1210 [17] = assay: Tested for median life span against solid tumor L1210 leukemia at 1.5 mg/kg per injection in experiment 1; conditions: Mus musculus; method in brief: as §5
Mus musculus [18] = assay: Tested for in vivo weight change against murine P388Pt-resistant leukemia at the dose of 3.7 mg/kg per injection; method in brief: as §3
L1210 [19] = assay: Tested for the ratio of treated and control against solid tumor murine L1210 leukemia 3.0 mg/kg per injection in experiment 1; T/C; conditions: Mus musculus; method in brief: as §1
Colon carcinoma cell = assay: Tested for net cell kill tumor burden reduction during therapy at the dose 2.5 mg/kg in colon carcinoma; set-up: dose 2.5 mg/kg; conditions: Mus musculus
L1210 [20] = assay: Tested for in vivo weight change against murine L1210 Pt-resistant leukemia at the dose of 1.6 mg/kg per injection in experiment 2; conditions: Mus musculus; method in brief: as §3
L1210 [21] = assay: Tested for the ratio of number of survivors / total number after 60 days at the dose of 3.0 mg/kg per injection against murine leukemia L1210 experiment 1; conditions: Mus musculus; method in brief: as §4
L1210 [22] = assay: Tested for in vivo weight change against murine L1210 leukemia at the dose of 1.6 mg/kg per injection in experiment 2; conditions: Mus musculus; method in brief: as §3
L1210 [23] = assay: Tested for in vivo weight change against murine L1210 Pt-resistant leukemia at the dose of 1.5 mg/kg per injection in experiment 1; conditions: Mus musculus; method in brief: as §3
L1210 [24] = assay: Tested for median life span against solid tumor L1210 Pt-resistant leukemia at 1.6 mg/kg per injection in experiment 2; conditions: Mus musculus; method in brief: as §5
Mus musculus [25] = assay: Tested for net cell kill tumor burden reduction during therapy at the dose 4.0 mg/kg in B16 melanoma; set-up: dose 4 mg/kg; method in brief: as §2
L1210 [26] = assay: Tested for in vivo weight change against murine L1210 leukemia at the dose of 1.5 mg/kg per injection in experiment 1; conditions: Mus musculus; method in brief: as §3
Mus musculus [27] = assay: Tested for in vivo weight change against murine P388Pt-resistant leukemia at the dose of 2.3 mg/kg per injection; method in brief: as §3
L1210 [28] = assay: Tested for median life span against solid tumor L1210 Pt-resistant leukemia at 1.5 mg/kg per injection in experiment 1; conditions: Mus musculus; method in brief: as §5
L1210 [29] = assay: Tested for the ratio of number of survivors / total number after 60 days at the dose of 3.0 mg/kg per injection against murine L1210 Pt-resistant leukemia in experiment 1; conditions: Mus musculus; method in brief: as §4
M5076 [30] = assay: Tested for net cell kill tumor burden reduction during therapy at the dose 4.0 mg/kg in M5076 sarcoma; set-up: dose 4 mg/kg; conditions: Mus musculus
Mus musculus [31] = assay: Tested for the ratio of number of survivors / total number after 60 days at the dose of 3.7 mg/kg per injection against murine P388 Pt-resistant leukemia; method in brief: as §4
Mus musculus [32] = assay: Tested for the ratio of treated and control tumor to reach 750 mg against murine solid tumor M5076 sarcoma 4.0 mg/kg per injection; method in brief: as §2
Mus musculus [33] = assay: Tested for in vivo weight change against murine colon carcinoma at the dose of 2.5 mg/kg per injection
L1210 [34] = assay: Tested for median life span against solid tumor L1210 leukemia at 1.6 mg/kg per injection in experiment 2; conditions: Mus musculus; method in brief: as §5

Q: Which results are given for CISPLATIN?
A: T/C (Mus musculus [1]): 86%; MLS (Mus musculus [2]): 29 days; Log net cell kill (M5076 [3]): 0.8; Weight change (L1210 [4]): -3.3 g; Survivors (Mus musculus [5]): 0; MLS (L1210 [6]): 19.5 days; Survivors (L1210 [7]): 1; Ratio (L1210 [8]): 109%; Ratio (L1210 [9]): 184%; Survivors (L1210 [10]): 0; MLS (L1210 [11]): 11 days; T/C (Mus musculus [12]): 261%; Survivors (L1210 [13]): 0; Weight change (L1210 [14]): 1 g; Survivors (L1210 [15]): 1

Q: [Pt(cis-1,4-dach)CL2] was tested. Which Survivors (Mus musculus [16]) did it give?
A: Its Survivors is 21 days.

Q: And the MLS (L1210 [17])?
A: Its MLS is 23 days.

Q: And the Weight change (Mus musculus [18])?
A: The Weight change was -5.2 g.

Q: And the Ratio (L1210 [19])?
A: Its Ratio is 203%.

Q: And the Log net cell kill (Colon carcinoma cell)?
A: The Log net cell kill was -0.4.

Q: And the Weight change (L1210 [20])?
A: Its Weight change is 1.9 g.

Q: And the 60-day survivors (L1210 [21])?
A: The 60-day survivors was 1.

Q: And the Weight change (L1210 [22])?
A: Its Weight change is 0.9 g.

Q: What about the Weight change (L1210 [23]) of the same substance?
A: The Weight change was 1.9 g.

Q: And the MLS (L1210 [24])?
A: The MLS was 15 days.

Q: And the Log net cell kill (Mus musculus [25])?
A: Its Log net cell kill is -0.5.

Q: And the Weight change (L1210 [26])?
A: The Weight change was 0.6 g.

Q: What about the Weight change (Mus musculus [27]) of the same substance?
A: The Weight change was -0.1 g.

Q: And the MLS (L1210 [28])?
A: The MLS was 15.7 days.

Q: What about the 60-day survivors (L1210 [29]) of the same substance?
A: The 60-day survivors was 2.

Q: And the Log net cell kill (M5076 [30])?
A: Its Log net cell kill is 0.6.

Q: And the Survivors (Mus musculus [31])?
A: Its Survivors is 0.

Q: And the T-C (Mus musculus [32])?
A: Its T-C is 13.5 days.

Q: What about the Weight change (Mus musculus [33]) of the same substance?
A: The Weight change was -4.2 g.

Q: What about the MLS (L1210 [34]) of the same substance?
A: Its MLS is 21.3 days.
